Measurements: ChEMBL document CHEMBL3792332, “Novel chromone and xanthone derivatives: Synthesis and ROS/RNS scavenging activities” (Eur J Med Chem, 2016)

What was measured:
Assay type in all cases: physicochemical
[1] = Antioxidant activity assessed as inhibition of HOCl-induced oxidation of DHR to rhodamine 123 at 37 degC by fluorimetric method
Method in brief: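 HOCl made daily by adjusting 1% NaOCl to pH 6.2 with 10% H2SO4. HOCl-induced DHR oxidation to rhodamine 123 read immediately at ex 480/em 528 nm, 37 °C. Compounds in ethanol, final 6.25–400 μM. IC50 from inhibition curves, 5–7 concentrations in triplicate, ≥4 independent experiments.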

[2] = Antioxidant activity assessed as inhibition of peroxynitrite induced oxidation of the non-fluorescent dihydrorhodamine 123 to the fluorescent rhodamine-123 in presence of NaHCO3 after 2 mins by fluorimetric method
Method in brief: (§1)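 Peroxynitrite (synthesized in-house) oxidizes DHR to rhodamine 123; fluorescence read after 2 min at 37 °C. Compounds in DMSO at final 0.156–5 μM. A parallel set was run with 25 mM NaHCO3 to mimic physiological CO2. IC50 from inhibition curves, 5–7 concentrations in triplicate, ≥4 independent experiments.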

[3] = Antioxidant activity assessed as inhibition of superoxide induced reduction of NBT measured for 2 mins by UV-visible spectrophotometric method; conditions: for inhibition (INH): 2 min
Method in brief: (§2)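 Superoxide produced by the NADH/PMS/O2 system at room temperature. NBT reduction followed at 560 nm over 2 min. Compounds in DMSO at final 25–200 μM. IC50 from % inhibition vs concentration curves, at least four independent experiments in triplicate. The single-concentration line is % inhibition at the top concentration.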

[4] = Antioxidant activity assessed as inhibition of singlet oxygen induced oxidation of non-fluorescent DHR to fluorescent rhodamine 123 at 37 degC measured after 30 mins by fluorimetric method; conditions: for inhibition (INH): 0.5 h
Method in brief: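 Singlet oxygen generated by thermal decomposition of NDPO2 at 37 °C. DHR oxidation to rhodamine 123 read fluorimetrically after 30 min incubation. Compounds in DMSO, final 0.3125–20 μM for chromones and 0.625–80 μM for xanthones. IC50 from % inhibition curves, 5–7 concentrations in triplicate, ≥4 independent experiments.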

[5] = Antioxidant activity assessed as inhibition of peroxynitrite induced oxidation of the non-fluorescent dihydrorhodamine 123 to the fluorescent rhodamine 123 after 2 mins by fluorimetric method; conditions: for inhibition (INH): 2 min; method in brief: as §1
[6] = Antioxidant activity assessed as inhibition of H2O2 induced lucigenin oxidation at 37 degC
Method in brief: (§3)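 H2O2 scavenging by chemiluminescence: H2O2-induced lucigenin oxidation, signal recorded immediately after the plate enters the reader. Compounds in DMSO at final 31.25–1000 μM, 37 °C. IC50 from % inhibition vs concentration curves (5–7 concentrations in triplicate, at least four independent experiments). Single-concentration line gives % effect at the top concentration. Quercetin as positive control.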

[7] = Antioxidant activity assessed as inhibition of NO-induced oxidation of non-fluorescent DAF-2 to the fluorescent triazolofluorescein after 30 mins by fluorimetric method; conditions: for inhibition (INH): 0.5 h
Method in brief: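 •NO released from NOC-5; oxidation of DAF-2 to DAF-2T read fluorimetrically (ex 485/em 528 nm) after 30 min at 37 °C. Compounds in DMSO at final 0.25–8 μM. IC50 derived from % inhibition vs concentration curves, 5–7 concentrations in triplicate, at least four independent experiments.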

[8] = Antioxidant activity assessed as inhibition of superoxide induced reduction of NBT measured for 2 mins at 200 uM by UV-visible spectrophotometric method; method in brief: as §2
[9] = Antioxidant activity assessed as inhibition of H2O2 induced lucigenin oxidation at 1000 uM at 37 degC; method in brief: as §3

| Structure (SMILES) | IC50 [1] [µM] | inhibition (INH) [1] | IC50 [2] [µM] | inhibition (INH) [3] | IC50 ([3]; read-out: IC50) [µM] | IC50 [4] [µM] | inhibition (INH) [4] | IC50 [5] [µM] | inhibition (INH) [5] | IC50 [6] [µM] | inhibition (INH) [6] | IC50 [7] [µM] | inhibition (INH) [7] | inhibition (INH) [8] [%] | IC50 [3] | inhibition (INH) [9] [%] |
| --- | --- | --- | --- | --- | --- | --- | --- | --- | --- | --- | --- | --- | --- | --- | --- | --- |
| O=c1c2c(O)cccc2oc2cccc(-c3ccc(O)c(O)c3)c12 | 96 | Dose-dependent effect | 0.56 | Dose-dependent effect | 80 | 10 | Dose-dependent effect | 0.57 | Dose-dependent effect | 658 | Dose-dependent effect | 1.5 | Dose-dependent effect |  |  |  |
| O=c1cc(/C=C/C=C/c2ccc(O)c(O)c2)oc2ccccc12 | 32 | Dose-dependent effect | 0.34 |  |  | 1.3 | Dose-dependent effect | 0.33 | Dose-dependent effect | 143 | Dose-dependent effect | 0.82 | Dose-dependent effect |  | ND(Insoluble) |  |
| O=c1c2ccccc2oc2cccc(-c3ccc(O)c(O)c3)c12 | 158 | Dose-dependent effect | 0.35 | Dose-dependent effect | 55 | 4.4 | Dose-dependent effect | 0.51 | Dose-dependent effect |  |  | 1.99 | Dose-dependent effect |  |  | 12 |
| O=c1cc(/C=C/C=C/c2ccc(O)c(O)c2)oc2cccc(O)c12 | 94 | Dose-dependent effect | 0.4 |  |  | 1.1 | Dose-dependent effect | 0.34 | Dose-dependent effect | 125 | Dose-dependent effect | 1.23 | Dose-dependent effect |  | ND(Insoluble) |  |
| O=c1c(O)c(-c2ccc(O)c(O)c2)oc2cc(O)cc(O)c12 [QUERCETIN] | 2.4 |  | 0.68 |  | 60 | 1.5 |  | 0.45 |  | 1340 |  | 0.77 |  |  |  |  |

The next lines start with the values.

| IC50 [1] [µM] | inhibition (INH) [1] | IC50 [2] [µM] | inhibition (INH) [3] | IC50 ([3]; read-out: IC50) [µM] | IC50 [4] [µM] | inhibition (INH) [4] | IC50 [5] [µM] | inhibition (INH) [5] | IC50 [6] [µM] | inhibition (INH) [6] | IC50 [7] [µM] | inhibition (INH) [7] | inhibition (INH) [8] [%] | IC50 [3] | inhibition (INH) [9] [%] | Structure (SMILES) |
| --- | --- | --- | --- | --- | --- | --- | --- | --- | --- | --- | --- | --- | --- | --- | --- | --- |
| 17 | Dose-dependent effect | 0.3 |  |  | 1.6 | Dose-dependent effect | 0.29 | Dose-dependent effect | 121 | Dose-dependent effect | 1.42 | Dose-dependent effect | 36 |  |  | O=c1cc(/C=C/C=C/c2ccc(O)c(O)c2)oc2cc(O)ccc12 |
| 31 | Dose-dependent effect | 0.66 | Dose-dependent effect | 61 | 7.3 | Dose-dependent effect | 0.39 | Dose-dependent effect | 518 | Dose-dependent effect | 1.08 | Dose-dependent effect |  |  |  | O=c1c2ccc(O)cc2oc2cccc(-c3ccc(O)c(O)c3)c12 |
